The source of these data is PubChem BioAssay.

Calls of active or inactive are those of the source.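 The calls were made as follows, unless noted: active = viability at or under a set limit in both replicates, limit being median viability minus 3 SD (cut at about 48% in these data, passing the limit was not always enough); inconclusive = at or under the limit in just one replicate; inactive = at or above the limit in both replicates.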

The nature of assay [1]: Her2 expression decrease, cell viability multiplex – SKBR3 breast tumor cells, AlphaScreen, ATP viability, primary screen (AID 461;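 active = Her2 level under about 52% in both replicate screens, with viability over 70% of control, limit read from the data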;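 as to Her2 level: lower value means less Her2 protein in the cells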;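 as to viability: percent of carrier control wells set as 100% viability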). Conditions: SKBR3 Her2 protein level, 18-24 h, measured here: SKBR3 viability, ATP luminescence, at 10 µM.
The target of assay [2] is Receptor tyrosine-protein kinase erbB-2 (Homo sapiens) (UniProt P04626). Described as above. To be noted: 18-24 h, at 10 µM, stronger effect = lower value.
Sequence of Receptor tyrosine-protein kinase erbB-2 (Homo sapiens) (P04626 whole entry, looked up): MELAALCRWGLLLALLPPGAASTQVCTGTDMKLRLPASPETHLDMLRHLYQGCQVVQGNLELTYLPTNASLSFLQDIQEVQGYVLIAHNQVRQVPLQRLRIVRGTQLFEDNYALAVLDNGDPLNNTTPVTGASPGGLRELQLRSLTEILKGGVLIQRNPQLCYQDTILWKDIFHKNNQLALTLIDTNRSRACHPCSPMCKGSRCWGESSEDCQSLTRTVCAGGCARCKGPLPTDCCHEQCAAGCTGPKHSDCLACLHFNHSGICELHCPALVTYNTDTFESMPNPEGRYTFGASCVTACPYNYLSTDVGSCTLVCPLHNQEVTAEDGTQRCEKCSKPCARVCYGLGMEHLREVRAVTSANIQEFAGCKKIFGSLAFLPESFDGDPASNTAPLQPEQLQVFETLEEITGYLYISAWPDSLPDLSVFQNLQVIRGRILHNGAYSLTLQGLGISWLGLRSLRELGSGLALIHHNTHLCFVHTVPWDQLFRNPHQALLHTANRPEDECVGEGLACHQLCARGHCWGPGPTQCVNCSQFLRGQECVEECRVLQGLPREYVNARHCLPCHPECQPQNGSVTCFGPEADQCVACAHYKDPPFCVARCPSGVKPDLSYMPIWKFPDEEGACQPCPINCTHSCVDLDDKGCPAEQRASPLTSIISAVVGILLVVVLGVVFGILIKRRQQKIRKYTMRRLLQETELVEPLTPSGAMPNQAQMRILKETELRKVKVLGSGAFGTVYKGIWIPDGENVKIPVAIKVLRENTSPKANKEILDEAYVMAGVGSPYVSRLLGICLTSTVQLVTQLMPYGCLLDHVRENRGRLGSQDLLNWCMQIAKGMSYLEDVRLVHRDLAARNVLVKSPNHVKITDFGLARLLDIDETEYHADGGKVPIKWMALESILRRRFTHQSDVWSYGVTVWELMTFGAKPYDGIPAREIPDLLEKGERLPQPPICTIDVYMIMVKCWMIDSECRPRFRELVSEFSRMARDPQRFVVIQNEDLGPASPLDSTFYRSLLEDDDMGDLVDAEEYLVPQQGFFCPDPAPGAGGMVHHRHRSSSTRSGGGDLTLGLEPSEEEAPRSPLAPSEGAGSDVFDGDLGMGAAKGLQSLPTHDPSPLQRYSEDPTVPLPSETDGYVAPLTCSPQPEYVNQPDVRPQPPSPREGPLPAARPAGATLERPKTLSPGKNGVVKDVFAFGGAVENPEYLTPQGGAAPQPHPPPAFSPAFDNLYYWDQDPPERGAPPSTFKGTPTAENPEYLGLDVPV
A short description of assay [3]: reduced viability of SK-BR-3 breast cancer cells – cell-based, 24 h, human, pilot screen (AID 572;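 active = viability at or below 10% of carrier control in both of two separate runs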;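 also: compound exposure lasted between 18 and 24 h rather than exactly 24 h; 100% = carrier-treated control wells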). To be noted: SK-BR-3 viability, CellTiter-Glo luminescence, at 10 µM, stronger effect = lower value. On the technique in general: ATP-based viability assays read luminescence as a measure of living cells.
Assay [4] is described as follows: HUVEC growth inhibition – cell-based, human, primary screen (AID 575;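 active = viability at or below 30% in both replicate assays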;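 also: 100% = median of untreated cell wells with 0.1% DMSO on each plate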). To be noted: HUVEC proliferation, CellTiter-Glo luminescence, 72 h; at 10 µM; stronger effect = lower value. The method in brief:
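Test system: HUVEC primary cells. Quantity: 1250 endothelial cells in each well. Dosing: single-point 10 µM, DMSO 0.1% final. Incubation: 72 h treatment at 37 °C. Measured by: CTG luminescence. Control set: DMSO cell controls and MePR drug controls. Plate: collagen-coated 384-well format.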

A short description of assay [5]: H69AR cell proliferation blockers – human, duplicate replicates, primary screen (AID 580).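 Also: 100% = mean luminescence of untreated wells and 0% = no signal.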 To be noted: H69AR lung tumor cells viability, ATP luminescence, 72 h; at 10 µM; stronger effect = lower value.
Assay [6] can be described thus: MRP1 drug-resistance reversers in H69AR cells – cell-based, doxorubicin co-treatment, pilot screen (AID 601;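 active = viability loss from added drug above about 55%, and viability with drug at most 40%, in both replicates, limit read from the data, passing the limit was not always enough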). To be noted: CellTiter-Glo, 72 h, at 10 µM; for differential viability (reversal): stronger effect = higher value.
Assay [7] can be described thus: yeast transport mutant growth inhibition pilot in 384-well plates, post-Golgi transport modulator project (AID 636; in the data active = inhibition above about 31%). To be noted: absorbance 615 nm, about 18 h, stronger effect = higher value.
The nature of assay [8]: growth suppression of yeast trafficking mutant, preliminary HTS, modulators of trafficking downstream of Golgi apparatus project, 1536-format plate, OD 615 nm (AID 637; in the data active = inhibition above about 30%). To be noted: yeast transport mutant growth, absorbance 615 nm, 18 h; stronger effect = higher value.
Setting [9] is: H69AR cells + 2 uM doxorubicin, measured here: viability with 2 uM doxorubicin, stronger effect = lower value.
[10] abbreviates: H69AR cells, compound alone cytotoxicity.

Usually viability stands for a read-out of living cells in per cent, often relative to untreated cells. The inhibition is the change of the read-out against control, counted positive when it falls. Regarding `CCOc1ccc(NC(=O)C2CC(=O)N(C(C)C)C2)cc1` (stereo not given), the viability is 103% in assay [1]; 103% (inactive) in assay [3]; 114% (inactive) in assay [4]; 99.7% (inactive) in assay [5]; 92.7% in assay [6] (setting [9]); 99.7% in assay [6] (setting [10]). In addition, the Her2 level in assay [2] was 82% (inactive). In addition, the differential viability (reversal) in assay [6] (H69AR cells + 2 uM doxorubicin) was 7% (inactive). The inhibition in assay [7] is -2% (inactive); in assay [8], 0.49% (inactive).

Consider `CCSCCC(NC1=CC(=O)CC(C)(C)C1)C(=O)O` (stereo not given), for which the viability is 92% in assay [1]; 92% (inactive) in assay [3]; 116% (inactive) in assay [4]; 101% (inactive) in assay [5]; 94.8% in assay [6] (setting [9]); 101% in assay [6] (setting [10]). Also, the Her2 level in assay [2] was 89% (inactive). In assay [6] (H69AR cells + 2 uM doxorubicin), the differential viability (reversal) was 5.77% (inactive). In addition, the inhibition in assay [7] was 1.58% (inactive); in assay [8] it was -3.45% (inactive).

As for `Cc1nnc(NC(=O)Nc2cccc(Cl)c2)s1`, the viability in assay [1] is 86%; in assay [3], 86% (inactive); in assay [4] it was 76.8% (inactive); in assay [5] it was 63% (inactive); in assay [6] (setting [9]), 84.1%; in assay [6] (setting [10]), 63%. Further, the Her2 level in assay [2] is 89.5% (inactive). The differential viability (reversal) in assay [6] (H69AR cells + 2 uM doxorubicin) is -21% (inactive). Also, the values for the inhibition in assay [7] and in assay [8] were -6.18% (inactive) and -4.03% (inactive), respectively.

With `CC(Oc1ccccc1)C(=O)N1CCCc2ccccc21` (stereo not given), the viability was 101% in assay [1]; 101% (inactive) in assay [3]; 95.4% (inactive) in assay [4]; 94.3% (inactive) in assay [5]; 89.8% in assay [6] (setting [9]); 94.3% in assay [6] (setting [10]). Also, in assay [2], the Her2 level was 104% (inactive). Moreover, in assay [6] (H69AR cells + 2 uM doxorubicin), the differential viability (reversal) is 4.51% (inactive). Also, the inhibition in assay [7] was -1.76% (inactive); in assay [8], -4.33% (inactive).

As for `COc1ccc(CCNC(=O)C2CCN(Cc3nc(-c4cccc(Cl)c4)oc3C)CC2)cc1OC`, the viability in assay [1] is 83.5%; in assay [3] it was 83.5% (inactive); in assay [4] it was 47.9% (inactive); in assay [5], 73.4% (inactive); in assay [6] (setting [9]) it was 101%; in assay [6] (setting [10]) it was 73.4%. Besides, in assay [2], the Her2 level is 81.5% (inactive). The differential viability (reversal) in assay [6] (H69AR cells + 2 uM doxorubicin) was -27.2% (inactive). Further, the inhibition in assay [7] was -5.13% (inactive); in assay [8], -1.45% (inactive).

As for `COCCn1nnnc1C(c1cc2cc(OC)ccc2[nH]c1=O)N1CCC(Cc2ccccc2)CC1` (stereo not given), the viability was 124% in assay [1]; 124% (inactive) in assay [3]; 65.4% (inactive) in assay [4]; 9.35% (active) in assay [5]; 24.8% in assay [6] (setting [9]); 9.35% in assay [6] (setting [10]). Also, in assay [2], the Her2 level was 80% (inactive). In addition, the differential viability (reversal) in assay [6] (H69AR cells + 2 uM doxorubicin) was -15.4% (inactive). For the same compound, the inhibition was -7.87% (inactive) in assay [7] and -2.38% (inactive) in assay [8].

Take `CCNC(=O)N1c2ccc(OCC)cc2C(C)=CC1(C)C`: the viability is 95.5% in assay [1]; 95.5% (inactive) in assay [3]; 106% (inactive) in assay [4]; 89.3% (inactive) in assay [5]; 90.8% in assay [6] (setting [9]); 89.3% in assay [6] (setting [10]). In assay [2], the Her2 level was 99.5% (inactive). Moreover, the differential viability (reversal) in assay [6] (H69AR cells + 2 uM doxorubicin) is -1.44% (inactive). In addition, the inhibition in assay [7] is -7.76% (inactive); in assay [8] it was -1.15% (inactive).

Turning to `Cc1ccc(S(=O)(=O)N2CCCC2C(=O)OCc2nc3ccccc3s2)cc1` (stereo not given), the viability is 85.5% in assay [1]; 85.5% (inactive) in assay [3]; 79.7% (inactive) in assay [4]; 99.2% (inactive) in assay [5]; 99.1% in assay [6] (setting [9]); 99.2% in assay [6] (setting [10]). Further, the Her2 level in assay [2] is 80.5% (inactive). Further, the differential viability (reversal) in assay [6] (H69AR cells + 2 uM doxorubicin) is 0.14% (inactive). The results for the inhibition in assay [7] and in assay [8] were -7.95% (inactive) and -5.4% (inactive), respectively.

Take `O=C(Oc1cccc2cccnc12)c1cccc(-n2cnnn2)c1`: the viability was 104% in assay [1]; 104% (inactive) in assay [3]; 60.3% (inactive) in assay [4]; 91.9% (inactive) in assay [5]; 76.8% in assay [6] (setting [9]); 91.9% in assay [6] (setting [10]). Also, the Her2 level in assay [2] is 82% (inactive). In addition, in assay [6] (H69AR cells + 2 uM doxorubicin), the differential viability (reversal) is 15.1% (inactive). Moreover, the inhibition in assay [7] is -2.53% (inactive); in assay [8], 5.97% (inactive).

As for `CCOC(=O)c1[nH]c2ccc(Br)cc2c1NC(=O)CNC`, the viability in assay [1] was 93%; in assay [3], 93% (inactive); in assay [4] it was 101% (inactive); in assay [5] it was 87.3% (inactive); in assay [6] (setting [9]) it was 87.5%; in assay [6] (setting [10]) it was 87.3%. Besides, the Her2 level in assay [2] was 99.5% (inactive). In assay [6] (H69AR cells + 2 uM doxorubicin), the differential viability (reversal) was -0.115% (inactive). Besides, the inhibition in assay [7] was -2.37% (inactive); in assay [8] it was 8.85% (inactive).

For the compound `CCOC(=O)c1sc(C)c2c1NC(C)(c1cccs1)NC2=O` (stereo not given), the viability in assay [1] is 105%; in assay [3], 105% (inactive); in assay [4], 83.6% (inactive); in assay [5] it was 82.5% (inactive); in assay [6] (setting [9]), 90.6%; in assay [6] (setting [10]) it was 82.5%. For the same compound, the Her2 level in assay [2] was 96.5% (inactive). In addition, the differential viability (reversal) in assay [6] (H69AR cells + 2 uM doxorubicin) is -8.16% (inactive). The inhibition in assay [7] was -1.73% (inactive); in assay [8], -6.94% (inactive).

As for `CCCCOC(=O)n1c(SCC(=O)N(CC)CC)nc2ccccc21`, the viability in assay [1] is 86%; in assay [3] it was 86% (inactive); in assay [4] it was 81.8% (inactive); in assay [5], 91.4% (inactive); in assay [6] (setting [9]), 89.6%; in assay [6] (setting [10]), 91.4%. The Her2 level in assay [2] was 97.5% (inactive). The differential viability (reversal) in assay [6] (H69AR cells + 2 uM doxorubicin) was 1.75% (inactive). The inhibition in assay [7] is -1.82% (inactive); in assay [8] it was -4.29% (inactive).

On to `CC(C)N(C(=O)CSc1nnc(NC(=O)C2CCC2)s1)C(C)C`, for which the viability in assay [1] was 82.5%; in assay [3] it was 82.5% (inactive); in assay [4] it was 90.4% (inactive); in assay [5], 92.9% (inactive); in assay [6] (setting [9]), 89%; in assay [6] (setting [10]), 92.9%. The Her2 level in assay [2] is 90.5% (inactive). Further, in assay [6] (H69AR cells + 2 uM doxorubicin), the differential viability (reversal) is 3.82% (inactive). In addition, the inhibition was -1.47% (inactive) in assay [7] and -2.42% (inactive) in assay [8].

In the case of `COc1ccc(C2CC(=O)C(C=NCCN3CCOCC3)=C(O)C2)cc1` (stereo not given), the viability is 87.5% in assay [1]; 87.5% (inactive) in assay [3]; 85.7% (inactive) in assay [4]; 98.5% (inactive) in assay [5]; 95.8% in assay [6] (setting [9]); 98.5% in assay [6] (setting [10]). Besides, the Her2 level in assay [2] is 87% (inactive). The differential viability (reversal) in assay [6] (H69AR cells + 2 uM doxorubicin) is 2.73% (inactive). For the same compound, the inhibition was -0.79% (inactive) in assay [7] and 8.69% (inactive) in assay [8].
